Bioassay records: PubChem BioAssay, Johns Hopkins Ion Channel Center
Only some compounds are listed: those with a hit (about 3.1% of all), similar ones and a draw of the others.
hERG rescue = compounds protecting human hERG from proarrhythmic drug block; CHO-hERG, FluxOR thallium flux, dofetilide IC70 present; activation (rescue from dofetilide block), less the hit threshold, % at 10 µM; actives 0.51% (n = 310,000);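 active = activation above the mean of controls blocked by dofetilide plus 5 SD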;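 also: thallium influx through hERG after potassium depolarization seen as dye fluorescence rise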
KCNK9 inh = human KCNK9 channel inhibition | HEK293 KCNK9, FluxOR thallium flux fluorescence; hits give low values | B-score at 10 µM | actives 1.2% (n = 310,000) | AID 488922;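 active = ratio B-score over 3 SD below the library mean, with starting fluorescence within 5 SD of its mean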;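 also: negative B-score means less thallium flux so channel inhibition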
KCNQ1 pot = potentiators or activators of human KCNQ1 potassium channel | P51787 | CHO-K1 KCNQ1, thallium flux FluxOR fluorescence; hits give high values | B-score at 10 µM | actives 0.35% (n = 310,000);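 active = fluorescence ratio B-score, a plate-corrected score, at least three library SD, with initial intensity B-score within 5 SD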
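Material: CHO-K1 cells stably expressing KCNQ1. Medium: assay buffer for compound exposure, DMSO matched across wells. Reagent: K+/Tl+ depolarizing stimulus. Compound dosing: single-concentration screen. Times: 37 °C overnight plating, 90-min dark dye load, 20-min compound pretreatment. Technique: FluxOR Tl+ flux fluorescence.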
KCNK3 block = human KCNK3 channel inhibition, primary screen; B-score at 10 µM; O14649; actives 0.84% (n = 340,000); CHO-KCNK3 thallium flux, FluxOR fluorescence; hits give low values;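 active = B-score under library mean minus 4 SD, starting fluorescence ratio at most library mean plus 5 SD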;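 also: more negative B-score means stronger inhibition of thallium flux through KCNK3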
Target sequence (O14649 whole entry, looked up): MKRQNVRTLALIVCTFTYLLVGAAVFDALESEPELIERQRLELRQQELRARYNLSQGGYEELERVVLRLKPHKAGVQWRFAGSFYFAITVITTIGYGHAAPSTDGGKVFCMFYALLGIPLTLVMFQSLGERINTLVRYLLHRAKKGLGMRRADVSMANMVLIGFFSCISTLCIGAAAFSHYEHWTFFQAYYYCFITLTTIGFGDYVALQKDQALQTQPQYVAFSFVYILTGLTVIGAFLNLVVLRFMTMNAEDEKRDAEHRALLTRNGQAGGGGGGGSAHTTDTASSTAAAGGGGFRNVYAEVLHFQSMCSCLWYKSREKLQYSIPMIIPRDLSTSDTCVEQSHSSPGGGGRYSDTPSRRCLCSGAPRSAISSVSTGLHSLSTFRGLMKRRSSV
KCNQ1 block = inhibitors of human KCNQ1 potassium channel; B-score at 10 µM; AID 2642; actives 1.3% (n = 310,000); P51787; CHO-K1 KCNQ1, FluxOR thallium flux fluorescence; hits give high values;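 active = compounds whose thallium flux B-score, printed positive for inhibition, exceeds three library SD while starting fluorescence stays within three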;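 also: channel opened by potassium depolarization with thallium stimulus after 20 min compound exposure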
An asterisk follows results filed as active; i = inactive; x = no result shown; ! = not confirmed by another sample.

SMILES | hERG rescue | KCNK9 inh | KCNQ1 pot | KCNK3 block | KCNQ1 block
O=C(/C=C/c1ccccc1Cl)N(Cc1cccs1)C1CCS(=O)(=O)C1 (stereo not given) | -5.6 | -7.5* | i | i | i
COC(=O)c1cc2occc2n1Cc1ccc(Cl)cc1 | -15.1 | i | i | i | i
COc1ccc(/C=N/NS(=O)(=O)c2ccc(C)cc2)cc1OC(=O)c1ccc(C)cc1 | -5.5 | i | i | i | 6*
O=C1/C(=C/c2ccc(O)c([N+](=O)[O-])c2)SC(=S)N1Cc1ccccc1 | -13.8 | i | i | i | 8*
COc1ccc(C(=O)Oc2cc(/C=N/NS(=O)(=O)c3ccccc3)ccc2OC)cc1 | -4.3 | i | i | i | i
Cc1cccc(CC(C)NC(=O)c2cc(COc3ccc(C)c(C)c3)on2)n1 (stereo not given) | -14.2 | i | i | i | i
COc1cccc(OC)c1OCC(O)CN1CCN(c2ccccc2)CC1 (stereo not given) | -5.9 | i | i | i | i
Brc1ccc2c(c1)OCCOCCOc1cc(Br)ccc1OCCOCCOCCO2 | -22.5 | -7.69* | i | i | 6*
O=C(Nc1ccccc1)N(O)c1ccc(Cl)cc1 | -8.6 | i | i | i | 6*
O=C1CCC(/C=C/c2ccccc2)=NN1Cc1ccccc1 | -7.8 | i | i | i | i
CCN1CCN(C(c2cccnc2)c2c(NC(=O)c3ccco3)sc(C)c2C)CC1 (stereo not given) | x | x | x | i | x
O=C(Nc1nc(=O)c2ccccc2s1)c1ccccc1 | 2.9 | i | 11* | i | i
Cc1nn(-c2ccccc2)c(C)c1/C=N/NC(=O)c1cccs1 | -7.2 | -7.82* | i | i | i
O=C(N/N=C/c1ccc(O)c(Br)c1)c1cc2c(ccc3ccccc32)o1 | -3.9 | i | i | i | i
CC1(C)CC(=O)C2=C(C1)OC(N)=C(C#N)C2c1cccs1 (stereo not given) | -5.8 | i | i | i | i
O=C(CCNC(=O)c1ccco1)NNC(=O)c1ccc(Br)cc1 | x | x | x | i | x
CCOCCCNC(=O)/C(C#N)=C/c1ccc([N+](=O)[O-])o1 | -10.7 | i | i | i | 6*
COc1cccc(CN(C)C(=O)c2cc(-c3ccc(F)cc3)nc3ccccc23)c1 | -33.1 | i | i | -8.93* | 11*
O=c1c(/C=C(\O)c2ccc(F)cc2)nc2ccccc2n1-c1ccccc1 | -1.7 | i | i | i | 6*
CC1=NN(c2ccc(C)c(C)c2)C(=O)C1C(c1cccc(O)c1)C1C(=O)N(c2ccc(C)c(C)c2)N=C1C (stereo not given) | -5.8 | -9.81* | i | i | i
O=C(N/N=C/C1=C(N2CCOCC2)C(=C\c2ccccc2)/CC1)Nc1ccccc1 | -4.5 | i | i | i | i
Clc1ccc(Cn2ncc3c(N4CCCC4)ncnc32)cc1 | -4.0 | i | i | i | i
O=C(CSc1nc(-c2ccco2)cc(C(F)(F)F)n1)NCCN1CCOCC1 | -11.7 | i | i | i | i
C[C@@H]1NC(=O)c2cc([N+](=O)[O-])cc(I)c2NCCCC[C@@H](C(N)=O)NC(=O)[C@H](CCC(=O)O)NC1=O | x | x | x | i | x
Cc1nn2c(NCc3ccccn3)cc(C(C)C)nc2c1-c1ccccc1 | -6.9 | i | i | i | i
SMILES | hERG rescue | KCNK9 inh | KCNQ1 pot | KCNK3 block | KCNQ1 block
Clc1ccc(OCCn2ccnc2)c(Cl)c1 | -6.7 | i | i | i | i
O=C(NCc1ccco1)c1cccc(NS(=O)(=O)c2ccccc2F)c1 | -3.5 | i | i | i | i
O=C(c1cccc(S(=O)(=O)NCc2ccccc2)c1)N1CCN(c2ccccc2Cl)CC1 | x | x | x | i | x
CCOC(=O)c1cc(-c2ccc(Cl)cc2)nc2onc(C)c12 | -8.8 | -8.03* | i | x | i
CCOC(=O)C1=C(Nc2ccccc2)CC(C)(O)C(C(=O)OCC)C1c1ccc(Cl)cc1 (stereo not given) | x | x | x | -9.94*! | x
CCOc1ccc(N(C)S(=O)(=O)c2ccc(C)c(C(=O)OCC(=O)c3c[nH]c4ccccc34)c2)cc1 | -10.4 | -7.59* | i | i | i
O=C(COC(=O)CNC(=O)c1ccc(Cl)cc1)Nc1ccc(Cl)cn1 | x | x | x | i | x
